Data published in PMC6904512 (Molecular microbiology, 2019).

Columns and labels:
EcIMPDH/D243G = EcIMPDH/D243G (Escherichia coli, UniProt P0ADG7, D243G); assay: biochemical; format: biochemical
EcIMPDH/WT = EcIMPDH/WT (Escherichia coli, UniProt P0ADG7); assay: biochemical; format: biochemical
AbIMPDH = AbIMPDH (Acinetobacter baumannii, UniProt D0CF46); assay: biochemical; format: biochemical
[1] = tested on: E. coli strains containing WT and mutant IMPDH; assay: Growth of engineered E. coli strains with WT or mutant IMPDH; format: cell-based, Escherichia coli
Method in brief: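 E. coli strains carrying WT or mutant IMPDH (guaB) were precultured overnight to saturation in M9 + 1 mM IPTG + 2 g/L glucose. They were diluted 100-fold into M9 salts with 300 mg/L thiamine, 1 mM IPTG and the carbon source; for coumarate, 1 g/L with or without 5 mg/L guanosine (~18 μM). Triplicate cultures were read at OD600 in a plate reader, growth rates were curve-fitted, and standard deviation was taken over three biological replicates.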

EcIMPDH/D243G, sequence (P0ADG7 whole entry D243G): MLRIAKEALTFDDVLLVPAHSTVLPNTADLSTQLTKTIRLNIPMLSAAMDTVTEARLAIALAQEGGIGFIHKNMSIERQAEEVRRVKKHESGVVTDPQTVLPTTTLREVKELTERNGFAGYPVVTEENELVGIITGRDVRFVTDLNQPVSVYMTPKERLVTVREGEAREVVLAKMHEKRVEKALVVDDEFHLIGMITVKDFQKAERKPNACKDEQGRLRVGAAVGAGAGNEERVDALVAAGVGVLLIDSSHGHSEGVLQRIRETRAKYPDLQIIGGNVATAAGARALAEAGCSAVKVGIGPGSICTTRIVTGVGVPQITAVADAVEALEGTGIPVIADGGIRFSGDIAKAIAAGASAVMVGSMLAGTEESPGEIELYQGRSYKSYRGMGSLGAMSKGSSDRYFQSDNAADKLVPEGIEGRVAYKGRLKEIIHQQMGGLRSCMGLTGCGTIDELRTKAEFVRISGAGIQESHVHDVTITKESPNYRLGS
EcIMPDH/WT, sequence (P0ADG7 whole entry): as the sequence (P0ADG7 whole entry D243G) above, with G243D counted along it

O=Cc1ccc(O)cc1 [4-hydroxybenzaldehyde]
Inhibition mechanism with respect to IMP (EcIMPDH/D243G; D243G EcIMPDH): uncompetitive inhibitor | Inhibition mechanism with respect to NAD+ (EcIMPDH/D243G; D243G EcIMPDH): noncompetitive (mixed) inhibitor | Ki (EcIMPDH/D243G; Ki,app(4HB), EcIMPDH/D243G, 20 nM enzyme, 12 μM IMP, 500 μM NAD+, pH 7.0): 1250 ± 50 µM | Ki (EcIMPDH/WT; Ki,app(4HB), EcIMPDH/WT, 20 nM enzyme, 12 μM IMP, 500 μM NAD+, pH 7.0): 320 ± 30 µM | Inhibition mechanism with respect to IMP (EcIMPDH/WT; wild type EcIMPDH): uncompetitive inhibitor | Inhibition mechanism with respect to NAD+ (EcIMPDH/WT; wild type EcIMPDH): noncompetitive (mixed) inhibitor | Ki (AbIMPDH): 720 ± 30 µM

NC(=O)c1ccc[n+]([C@@H]2O[C@H](COP(=O)([O-])OP(=O)(O)OC[C@H]3O[C@@H](n4cnc5c(N)ncnc54)[C@H](O)[C@@H]3O)[C@@H](O)[C@H]2O)c1 [NAD]
Kii(NAD) (EcIMPDH/D243G; EcIMPDH/D243G, substrate inhibition by NAD, fixed 1.2 mM IMP): 3500 ± 690 µM | Km (EcIMPDH/D243G; read-out: Km(NAD), EcIMPDH/D243G, fixed 1.2 mM IMP, 50 nM enzyme): 210 ± 40 µM | Kii(NAD) (EcIMPDH/WT; EcIMPDH/WT, substrate inhibition by NAD, fixed 1.2 mM IMP): 4300 ± 530 µM | Km (EcIMPDH/WT; read-out: Km(NAD), EcIMPDH/WT, fixed 1.2 mM IMP, 50 nM enzyme): 210 ± 20 µM | Kii(NAD) (AbIMPDH; AbIMPDH, substrate inhibition by NAD, fixed 1.2 mM IMP): 10600 ± 1100 µM | Km (AbIMPDH; read-out: Km(NAD), AbIMPDH, fixed 1.2 mM IMP, 50 nM enzyme): 208 ± 17 µM

Nc1nc2c(ncn2[C@@H]2O[C@H](CO)[C@@H](O)[C@H]2O)c(=O)[nH]1 [guanosine]
Effect of added guanosine on inhibition by 4-hydroxybenzaldehyde ([1]; strain JME129 (wild-type guaB), growth with glucose (Figure S6)): relieved inhibition | Effect of added guanosine on growth with coumarate ([1]; strain with wild-type IMPDH, 1 g/L coumarate, 5 mg/L guanosine): increased growth with coumarate
